Calls of active or inactive are those of the source. No cut-off for these calls is given here.
What was measured:
A-375 = assay: Antiproliferative activity against human A375 cells assessed as reduction in cell viability measured after 72 hrs by MTT assay; assay type: functional, cell-based; conditions: A-375, 72 h
Method in brief: (§1)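 Cells seeded at 5×10^3 per well and cultured overnight, then exposed for 72 h at 37 °C to six concentrations from 10 µM down to 0.0001 µM (from 10 mM DMSO stock diluted in medium; vehicle 1% DMSO in PBS). MTT at 0.5 mg/mL was added for 4 h, formazan dissolved in DMSO, and A570 read. IC50 given as mean ± SD of three independent experiments.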

A549 [1] = assay: Cell cycle arrest in human A549 cells assessed as accumulation at S phase at 30 nM after 24 hrs by propidium iodide/RNase A staining-based flow cytometric analysis (reference value: 12.57%); assay type: functional
A549 [2] = assay: Induction of apoptosis in human A549 cells assessed as early apoptotic cells at 30 nM after 12 hrs by Annexin-V FITC/propidium iodide staining based flow cytometric analysis (reference value: 0.32%); assay type: functional
A549 [3] = assay: Cell cycle arrest in human A549 cells assessed as accumulation at G2 phase at 90 nM after 24 hrs by propidium iodide/RNase A staining-based flow cytometric analysis (reference value: 30.02%); assay type: functional
A549 [4] = assay: Induction of apoptosis in human A549 cells assessed as viable cells at 90 nM after 12 hrs by Annexin-V FITC/propidium iodide staining based flow cytometric analysis (reference value: 97.18%); assay type: functional; conditions: A549, 12 h, read-out: Activity
A549 [5] = assay: Induction of apoptosis in human A549 cells assessed as viable cells at 60 nM after 6 hrs by Annexin-V FITC/propidium iodide staining based flow cytometric analysis; assay type: functional; conditions: A549, 6 h, read-out: Activity
Method in brief: (§2)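 Time-course: A549 (2×10^5 cells/well, grown overnight) exposed to 60 nM for 6, 12 or 24 h; untreated control. Cells trypsinized, washed in cold PBS, stained 15 min with Annexin V-FITC in binding buffer, then PI, and read by flow cytometry; duplicate experiments.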

A549 [6] = assay: Induction of apoptosis in human A549 cells assessed as necrotic cells at 30 nM after 12 hrs by Annexin-V FITC/propidium iodide staining based flow cytometric analysis (reference value: 1.28%); assay type: functional
A549 [7] = assay: Cell cycle arrest in human A549 cells assessed as accumulation at G1 phase at 90 nM after 24 hrs by propidium iodide/RNase A staining-based flow cytometric analysis (reference value: 57.41%); assay type: functional
A549 [8] = assay: Cell cycle arrest in human A549 cells assessed as accumulation at G2 phase at 60 nM after 24 hrs by propidium iodide/RNase A staining-based flow cytometric analysis (reference value: 30.02%); assay type: functional
A549 [9] = assay: Cell cycle arrest in human A549 cells assessed as accumulation at S phase at 60 nM after 24 hrs by propidium iodide/RNase A staining-based flow cytometric analysis (reference value: 12.57%); assay type: functional
A549 [10] = assay: Cell cycle arrest in human A549 cells assessed as accumulation at S phase at 90 nM after 24 hrs by propidium iodide/RNase A staining-based flow cytometric analysis (reference value: 12.57%); assay type: functional
A549 [11] = assay: Induction of apoptosis in human A549 cells assessed as necrotic cells at 60 nM after 24 hrs by Annexin-V FITC/propidium iodide staining based flow cytometric analysis; assay type: functional; method in brief: as §2
A549 [12] = assay: Cell cycle arrest in human A549 cells assessed as accumulation at G1 phase at 60 nM after 24 hrs by propidium iodide/RNase A staining-based flow cytometric analysis (reference value: 57.41%); assay type: functional
A549 [13] = assay: Induction of apoptosis in human A549 cells assessed as late apoptotic cells at 60 nM after 24 hrs by Annexin-V FITC/propidium iodide staining based flow cytometric analysis; assay type: functional; method in brief: as §2
HCT-116 = assay: Antiproliferative activity against human HCT116 cells assessed as reduction in cell viability measured after 72 hrs by MTT assay; assay type: functional, cell-based; conditions: Homo sapiens, HCT-116, 72 h; read-out: IC50
Method in brief: (§3)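 Cells seeded 5×10^3/well, cultured overnight, then exposed to 10, 1, 0.1, 0.01, 0.001 and 0.0001 µM (from 10 mM DMSO stocks diluted in medium; vehicle 1% DMSO PBS) for 72 h at 37 °C. Medium replaced with 0.5 mg/mL MTT for 4 h, formazan dissolved in DMSO, A570 read. IC50 as mean ± SD of three independent experiments.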

MCF7 = assay: Antiproliferative activity against human MCF7 cells assessed as reduction in cell viability measured after 72 hrs by MTT assay; assay type: functional, cell-based; conditions: MCF7, 72 h; method in brief: as §1
A549 [14] = assay: Induction of apoptosis in human A549 cells after 12 hrs by Annexin-V FITC/propidium iodide staining based flow cytometric analysis; assay type: functional, cell-based
A549 [15] = assay: Induction of apoptosis in human A549 cells assessed as nuclear fragmentation at 90 nM after 24 hrs by […] staining-based confocal laser scanning microscopic analysis; assay type: functional, cell-based
Method in brief: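 A549 exposed to 30, 60 and 90 nM for 24 h, stained with Hoechst 33342, imaged by confocal laser scanning microscopy; strongly blue-fluorescent nuclei scored as apoptotic.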

A549 [16] = assay: Antiproliferative activity against human A549 cells assessed as reduction in cell viability measured after 72 hrs by MTT assay; assay type: functional, cell-based; conditions: Homo sapiens, A549, 72 h; read-out: IC50; method in brief: as §3
A549 [17] = assay: Induction of apoptosis in human A549 cells assessed as late apoptotic cells at 60 nM after 6 hrs by Annexin-V FITC/propidium iodide staining based flow cytometric analysis; assay type: functional; method in brief: as §2
A549 [18] = assay: Induction of apoptosis in human A549 cells assessed as early apoptotic cells at 60 nM after 12 hrs by Annexin-V FITC/propidium iodide staining based flow cytometric analysis (reference value: 0.32%); assay type: functional
A549 [19] = assay: Induction of apoptosis in human A549 cells assessed as early apoptotic cells at 60 nM after 24 hrs by Annexin-V FITC/propidium iodide staining based flow cytometric analysis; assay type: functional; method in brief: as §2
A549 [20] = assay: Induction of apoptosis in human A549 cells assessed as necrotic cells at 60 nM after 6 hrs by Annexin-V FITC/propidium iodide staining based flow cytometric analysis; assay type: functional; method in brief: as §2
A549 [21] = assay: Cell cycle arrest in human A549 cells assessed as accumulation at G2 phase after 24 hrs by propidium iodide/RNase A staining-based flow cytometric analysis; assay type: functional
A549 [22] = assay: Induction of apoptosis in human A549 cells at 60 nM by Annexin-V FITC/propidium iodide staining based flow cytometric analysis; assay type: functional, cell-based; conditions: TDE = time-dependent effect
A549 [23] = assay: Induction of apoptosis in human A549 cells assessed as late apoptotic cells at 30 nM after 12 hrs by Annexin-V FITC/propidium iodide staining based flow cytometric analysis (reference value: 1.22%); assay type: functional
A549 [24] = assay: Induction of apoptosis in human A549 cells assessed as early apoptotic cells at 90 nM after 12 hrs by Annexin-V FITC/propidium iodide staining based flow cytometric analysis (reference value: 0.32%); assay type: functional
A549 [25] = assay: Induction of apoptosis in human A549 cells assessed as increase in caspase3 expression by Western blot analysis; assay type: functional, cell-based
Method in brief: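 A549 treated 30, 60 and 90 nM for 24 h; lysates normalized by BCA, 30 μg protein denatured in SDS buffer at 100 °C 8 min, SDS-PAGE, PVDF transfer, blocked in 5% milk/TBS-0.05% Tween 2 h, primary antibodies overnight at 4 °C, HRP anti-rabbit IgG 2 h, ECL detection; β-actin loading control.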

IC50 (A-375): 4.3 nM | IC50 (HCT-116): 48.5 nM | IC50 (MCF7): 15 nM | IC50 (A549 [16]): 20.2 nM
Compound: COc1cc(C[C@H]2NC(=O)[C@H](C(C)C)N(C)C(=O)/C(C)=C/C[C@@H](OC)/C(C)=C/C=C/[C@@H](C)[C@@H](c3ccccc3)OC(=O)[C@H](C(C)C)NC2=O)ccc1O
Activity (A549 [1]): 13.21% | Activity (A549 [2]): 1.21% | Activity (A549 [3]): 57.73% | viability at 0.09 µM (A549 [4]): 55.4% | viability at 0.06 µM (A549 [5]): 92.3% | Activity (A549 [6]): 9.87% | Activity (A549 [7]): 37.81% | Activity (A549 [8]): 40.8% | Activity (A549 [9]): 14.75% | Activity (A549 [10]): 4.46% | Activity (A549 [11]): 13.07% | Activity (A549 [12]): 44.44% | Activity (A549 [13]): 29.03% | Activity (A549 [14]): Dose-dependent effect | Activity (A549 [15]): Active | Activity (A549 [17]): 5.08% | Activity (A549 [18]): 3.55% | Activity (A549 [19]): 3.48% | Activity (A549 [20]): 2.3% | Activity (A549 [21]): Dose-dependent effect | Activity (A549 [22]): Tde | Activity (A549 [23]): 13.6% | Activity (A549 [24]): 3.55% | Activity (A549 [25]): Dose-dependent effect

— ChEMBL document CHEMBL4346669, “Novel nannocystin A analogues as anticancer therapeutics: Synthesis, biological evaluations and structure-activity relationship studies” (Eur J Med Chem, 2019)
